This is an account of results in PMC4832564 (Amyloid : the international journal of experimental and …, 2015).

Like-named read-outs stand apart in the source and are kept apart here. Where no end group is shown, it is not given here. Bounds are passed on as bounds.

In series [1] the test system is synthetic rVλ6Wil fibrils. Type of series: binding, human. The conditions noted are these: for % bound relative to no inhibitor: 50 μg rVλ6Wil fibrils, mean of duplicate experiments. In outline: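 ¹²⁵I-p5 or ¹²⁵I-RAGE VC1 (chloramine T iodination) pre-incubated 30 min RT with AGE-BSA, BSA, enoxaparin or E. coli-expressed human S100B (100, 4 or 1 μM). 50 μg fibrils from E. coli-made rVλ6Wil then added in PBS/0.05% tween 20 (S100B: TBS with 1 mM CaCl₂) and rotated 1 h RT. Spun twice at 16 000 × g, 10 min each. Pellet and supernatant gamma-counted; % bound relative to no inhibitor; mean of duplicate experiments.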

The conditions of series [2]: mouse, in vivo, iv.
The test system of a further series is systemic AA amyloid. The class given is in vivo, mouse. The conditions noted are these: mice with systemic visceral AA amyloidosis, 2 h post-injection iv; triplicate.
The target in series [3] is Synthetic amyloid fibrils of human islet amyloid polypeptide (IAPP) (human) (UniProt P10997). The experiment in a line: co-sedimentation.
Series [4] has as its target Synthetic amyloid fibrils of the recombinant λ6 variable domain from patient Wil (rVλ6Wil) (human). The experiment in a line: co-sedimentation.
In series [5] the test system is heparin and synthetic amyloid fibrils. The conditions noted are these: cited from earlier work.
Series [6] addresses Synthetic amyloid fibrils of Aβ(1–40). The experiment in a line: co-sedimentation.
In series [7] the target is Synthetic amyloid fibrils of the recombinant λ6 variable domain from patient Wil (rVλ6Wil) (human). The experiment in a line: co-sedimentation. This is another data set of the same source.

Chain of Synthetic amyloid fibrils of human islet amyloid polypeptide (IAPP) (human) (P10997 34-70): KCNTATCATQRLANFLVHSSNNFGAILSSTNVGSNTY

For the molecule “CGGYSKAQKAQAKQAKQAQKAQKAQAKQAKQ [p5]”, the “decrease in binding to fibrils on addition of BSA” value in series [1] (125I-labelled, BSA added (100 μM in Table 1)) is recorded as ~ 30%. In addition, the “decrease in binding with the synthetic amyloid fibrils” value in series [1] (125I-labelled, Enoxaparin 100 μM) is on record as 13%. The “decrease in binding to fibrils on addition of S100B” value in series [1] (125I-labelled, human recombinant S100B, in the presence of 1 mM CaCl2) stood at 20%. Besides, the “reduction of reactivity with rVλ6Wil fibrils” value in series [1] (125I-labelled, pre-incubation with AGE-BSA at 100 μM) was ~ 90%.

Consider “125I-p5: peptide p5 radioiodinated with 125I (CGGYSKAQKAQAKQAKQAQKAQKAQAKQAKQ; also: 125I radiolabel)”, for which the “% bound relative to no inhibitor” value in series [1] (PBS) amounted to 100.0%; in series [1] (TBS with 1 mM CaCl2), 76.5%.

Consider “99mTc-p5: peptide p5 radiolabeled with 99mTc (CGGYSKAQKAQAKQAKQAQKAQKAQAKQAKQ; also: 99mTc radiolabel)”, for which, in series [2], the “T:M ratio, Heart” value is reported as 2.75; the “T:M ratio, L. Kidney” value came to 659.97; the “T:M ratio, Liver” value amounted to 12.44; the “T:M ratio, Low. Intestine” value amounted to 14.55. In addition, in series [2], the “T:M ratio, Muscle” value turned out to be 1.00; the “T:M ratio, Pancreas” value was 3.92; the “T:M ratio, R. Kidney” value is recorded as 711.82; the “T:M ratio, Spleen” value was found to be 4.65. For the same molecule, in series [2], the “T:M ratio, Stomach” value stood at 9.62 and the “T:M ratio, Up. Intestine” value is 8.88. Further, the “distribution of radiotracer by SPECT/CT in AA mice” value in the series on systemic AA amyloid is “coincident retention of both radiotracers in the amyloid-laden liver and spleen”.

In series [3], “Recombinant human RAGE VC1 (soluble recombinant variable and constant-1 domains of RAGE) (domain or fragment)” displayed a % reduction of ^125I-p5R binding to IAPP fibrils of 70% and a % reduction of ^125I-p5 binding to IAPP fibrils of 90%. In series [4], the % bound relative to no inhibitor (no inhibitor, PBS) is 100%; the % bound relative to no inhibitor (no inhibitor, TBS with 1 mM CaCl2) was 102%; the % bound relative to no inhibitor, with 4 μM enoxaparin is 102%; the % bound relative to no inhibitor, with 100 μM enoxaparin came out at 94%.

For “GGGYSRAQRAQARQARQAQRAQRAQARQARQ [p5R]”, the “affinity relative to p5” value in series [5] was “higher affinity for both heparin and synthetic amyloid fibrils”.

With GGGYSRAQRAQARQARQAQRAQRAQARQARQ (also: radioiodinated (125I, chloramine T)) [Peptide p5R], the % bound to the fibril pellet in series [6] and in series [7] was above 50% in each case.

In series [6], CGGYSKAQKAQAKQAKQAQKAQKAQAKQAKQ (not fully specified; also: 99mTc-labeled in imaging studies) [Peptide p5] yielded a % bound to the fibril pellet above 50%. Also, in series [7], the % bound relative to no inhibitor (no inhibitor, PBS) is 100%; the % bound relative to no inhibitor (no inhibitor, TBS with 1 mM CaCl2) was 76.5%; the % bound relative to no inhibitor, with 4 μM enoxaparin was determined as 97.6%; the % bound relative to no inhibitor, with 100 μM enoxaparin was 87.4%. For the same molecule, the % bound to the fibril pellet in series [7] was above 50%.
